Experimental data reported in ChEMBL document CHEMBL1125870, “Chemical and biological studies on a series of lipid-soluble (trans-(R,R)- and -(S,S)-1,2-diaminocyclohexane)platinum(II) complexes incorporated in liposomes” (J Med Chem, 1991).

What was measured:
Rattus norvegicus [1] = organism: Rattus norvegicus; experiment: Compound was tested for the subacute single dose from the toxicity studies in rats.; type: organism-based; settings: in vivo
Mus musculus [2] = experiment: Compound was tested for its efficacy against L1210 / cisplatin Leukemia in mice at a dose of 5 mg/kg through intraperitoneal route.(Treatment schedule day is 1,5,9).; type: functional, organism-based; parameters: dose 5 mg/kg
How it was run: (§1)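 L1210/cisplatin cells (NCI repository) passaged weekly ip in BDF1 mice. Groups of six B6D2F1 mice, 20-25 g, inoculated ip with 10^6 cells on day 0, then given liposomal Pt (DMPC:DMPG 7:3 multilamellar vesicles in 0.9% NaCl) or cisplatin ip on days 1, 5 and 9. Read-out %T/C = median survival treated/control ×100; study ended day 60; average of two experiments.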

Mus musculus [3] = experiment: Compound was tested for its efficacy against L1210 Leukemia in mice at a dose of 25 mg/kg through intraperitoneal route.(Treatment schedule day is 1).; type: functional, organism-based; parameters: dose 25 mg/kg
How it was run: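 Six B6D2F1 mice per group, 20-25 g, inoculated ip with 10^6 L1210/0 cells on day 0. A single ip dose of liposomal Pt (DMPC:DMPG 7:3 multilamellar vesicles in 0.9% NaCl) was given on day 1; doses of 12.5, 25 and 50 mg/kg were tested. %T/C = median survival treated/control ×100; study ended day 60; mean of three experiments.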

Mus musculus [4] = experiment: Compound was tested for its efficacy against L1210 Leukemia in mice at a dose of 5 mg/kg through intraperitoneal route.(Treatment schedule day is 1,5,9).; type: functional, organism-based; parameters: dose 5 mg/kg
Mus musculus [5] = experiment: Compound was tested for its efficacy against L1210 / cisplatin Leukemia in mice at a dose of 25 mg/kg through intraperitoneal route.(Treatment schedule day is 1,5,9).; type: functional, organism-based; parameters: dose 25 mg/kg; how it was run: as §1
Mus musculus [6] = experiment: Compound was tested for its efficacy against L1210 Leukemia in mice at a dose of 25 mg/kg through intraperitoneal route.(Treatment schedule day is 1,5,9).; type: functional, organism-based; parameters: dose 25 mg/kg
How it was run: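 L1210/0 leukemia passaged weekly ip in BDF1 mice. Six B6D2F1 mice per group (20-25 g) received 10^6 cells ip on day 0. Liposomal Pt (DMPC:DMPG 7:3 MLVs in 0.9% NaCl) or cisplatin was given ip on days 1, 5, 9; doses tested 12.5, 25, 50 mg/kg. Optimal dose is the highest %T/C without toxic deaths. %T/C is from median survival; study ended day 60; average of two experiments.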

Rattus norvegicus [7] = organism: Rattus norvegicus; experiment: Compound was tested for the subacute single dose from the toxicity studies in rats; type: organism-based; settings: in vivo

## CISPLATIN [listing 1 of 2 here]
Rattus norvegicus [1]
  LD50: 17.5 mg/kg

## CISPLATIN [listing 2 of 2 here]
Mus musculus [2]
  T/C: 112%
Mus musculus [3]
  T/C: 175%
Mus musculus [4]
  T/C: 220%

## Liposomal preparation of (ttans-(R,R)-dach)Pt complex containing isomeric mixture of neodecanoic acid (L-NDDP) [listing 1 of 2 here]
Rattus norvegicus [1]
  LD50: 54 mg/kg

## Liposomal preparation of (ttans-(R,R)-dach)Pt complex containing isomeric mixture of neodecanoic acid (L-NDDP) [listing 2 of 2 here]
Mus musculus [5]
  T/C: 200%
Mus musculus [3]
  T/C: 187%
Mus musculus [6]
  T/C: 312%

## Pt (2,2-diethyl-4-methylpentanoato)2((R,R)-dach) [listing 1 of 2 here]
Rattus norvegicus [1]
  LD50: 62.3 mg/kg

## Pt (2,2-diethyl-4-methylpentanoato)2((R,R)-dach) [listing 2 of 2 here]
Mus musculus [5]
  T/C: 185%
Mus musculus [3]
  T/C: 225%
Mus musculus [6]
  T/C: 257%

## Pt (2,2-diethyl-4-methylpentanoato)2((S,S)-dach) [listing 1 of 2 here]
Rattus norvegicus [7]
  LD50: 81 mg/kg

## Pt (2,2-diethyl-4-methylpentanoato)2((S,S)-dach) [listing 2 of 2 here]
Mus musculus [3]
  T/C: 160%

## Pt (2,2-diethylhexanoato)2((R,R)-dach) [listing 1 of 2 here]
Rattus norvegicus [1]
  LD50: 80.8 mg/kg

## Pt (2,2-diethylhexanoato)2((R,R)-dach) [listing 2 of 2 here]
Mus musculus [5]
  T/C: 231%
Mus musculus [3]
  T/C: 253%
Mus musculus [6]
  T/C: 257%

## Pt (2,2-diethylhexanoato)2((S,S)-dach) [listing 1 of 2 here]
Rattus norvegicus [1]
  LD50: 104 mg/kg

## Pt (2,2-diethylhexanoato)2((S,S)-dach) [listing 2 of 2 here]
Mus musculus [3]
  T/C: 190%

## Pt (2,2-dimethyl-4-ethylhexanoato)2((R,R)-dach)
Mus musculus [3]
  T/C: 212%

## Pt (2,2-dimethyloctanoato)2((R,R)-dach) [listing 1 of 2 here]
Rattus norvegicus [1]
  LD50: 94.5 mg/kg

## Pt (2,2-dimethyloctanoato)2((R,R)-dach) [listing 2 of 2 here]
Mus musculus [5]
  T/C: 355%
Mus musculus [3]
  T/C: 234%
Mus musculus [6]
  T/C: 257%

## Pt (2,2-dimethyloctanoato)2((S,S)-dach) [listing 1 of 2 here]
Rattus norvegicus [1]
  LD50: 87 mg/kg

## Pt (2,2-dimethyloctanoato)2((S,S)-dach) [listing 2 of 2 here]
Mus musculus [3]
  T/C: 150%
